Source: ChEMBL document CHEMBL4118144, “Design, Synthesis, and Testing of Potent, Selective Hepsin Inhibitors via Application of an Automated Closed-Loop Optimization Platform” (J Med Chem, 2018)

Tests used:
HepG2 = assay: Cytotoxicity against human HepG2 cells assessed as reduction in cell viability after 48 hrs by CellTiter-Blue/CytoTox-ONE-based assay; conditions: HepG2, 48 h
Summary of the method: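 Human Hep-G2 cells were exposed to compound at concentrations up to 10 µM. The value is reported as viable-50 (µM), the concentration at which 50% of cells remain viable.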

[1] = biological target: Prothrombin (Homo sapiens) (UniProt P00734); assay: Inhibition of human thrombin using Z-Gly-Pro-Arg-AMC as substrate at 10 uM after 60 mins by fluorescence spectrophotometric method relative to control
Summary of the method: (§1)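 Panel of ten serine proteases; percent inhibition read at compound concentrations of 1 µM and 10 µM, each value the mean of 2 experiments.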

[2] = biological target: T1, Cathepsin G (Homo sapiens) (UniProt P08311); assay: Inhibition of human cathepsin G using Suc-Ala-Ala-Pro-Phe-AMC as substrate at 1 uM after 30 mins by fluorescence spectrophotometric method relative to control; summary of the method: as §1
T1 sequence (whole entry): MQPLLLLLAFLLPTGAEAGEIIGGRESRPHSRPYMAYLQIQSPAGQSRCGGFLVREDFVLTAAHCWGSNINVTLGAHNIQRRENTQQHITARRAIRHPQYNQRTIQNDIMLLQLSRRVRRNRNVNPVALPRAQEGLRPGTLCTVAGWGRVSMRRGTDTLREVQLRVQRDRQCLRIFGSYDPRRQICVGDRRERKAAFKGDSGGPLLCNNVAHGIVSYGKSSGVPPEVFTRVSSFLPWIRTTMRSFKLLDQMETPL

[3] = biological target: T1, Cathepsin G (Homo sapiens); assay: Inhibition of human cathepsin G using Suc-Ala-Ala-Pro-Phe-AMC as substrate at 10 uM after 30 mins by fluorescence spectrophotometric method relative to control; summary of the method: as §1
[4] = biological target: Dipeptidyl peptidase 4 (Homo sapiens) (UniProt P27487); assay: Inhibition of recombinant full length human dipeptidyl peptidase 4 using GP-AMC as substrate at 10 uM after 10 mins by fluorescence spectrophotometric method relative to control; summary of the method: as §1
Dipeptidyl peptidase 4 (Homo sapiens), sequence (P27487 whole entry, looked up): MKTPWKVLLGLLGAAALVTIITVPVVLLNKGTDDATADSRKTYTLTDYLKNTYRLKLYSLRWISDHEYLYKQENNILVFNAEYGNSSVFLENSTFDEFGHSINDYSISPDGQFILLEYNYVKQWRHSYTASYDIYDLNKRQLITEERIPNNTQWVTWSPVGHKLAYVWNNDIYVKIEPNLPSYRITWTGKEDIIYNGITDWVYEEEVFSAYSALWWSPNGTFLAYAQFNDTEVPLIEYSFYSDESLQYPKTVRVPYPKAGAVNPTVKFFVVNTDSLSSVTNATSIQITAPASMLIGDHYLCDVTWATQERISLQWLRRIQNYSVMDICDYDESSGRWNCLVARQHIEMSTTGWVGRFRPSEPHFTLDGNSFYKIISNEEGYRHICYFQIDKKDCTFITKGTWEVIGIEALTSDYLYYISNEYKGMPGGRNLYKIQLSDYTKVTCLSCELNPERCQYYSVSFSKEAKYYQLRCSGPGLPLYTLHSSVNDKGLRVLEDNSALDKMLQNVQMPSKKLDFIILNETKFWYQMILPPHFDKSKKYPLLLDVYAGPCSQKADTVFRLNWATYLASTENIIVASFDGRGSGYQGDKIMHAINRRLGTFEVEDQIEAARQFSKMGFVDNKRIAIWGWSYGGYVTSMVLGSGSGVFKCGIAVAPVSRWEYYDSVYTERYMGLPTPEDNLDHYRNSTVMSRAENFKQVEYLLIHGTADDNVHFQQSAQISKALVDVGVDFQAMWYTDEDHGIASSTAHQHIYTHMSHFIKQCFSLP

[5] = biological target: Plasma kallikrein (Homo sapiens) (UniProt P03952); assay: Inhibition of human plasma kallikrein using H-D-Pro-Phe-Arg-pNA as substrate at 10 uM after 30 mins by spectrophotometric method relative to control; summary of the method: as §1
Plasma kallikrein (Homo sapiens), sequence (P03952 20-390 limits assumed): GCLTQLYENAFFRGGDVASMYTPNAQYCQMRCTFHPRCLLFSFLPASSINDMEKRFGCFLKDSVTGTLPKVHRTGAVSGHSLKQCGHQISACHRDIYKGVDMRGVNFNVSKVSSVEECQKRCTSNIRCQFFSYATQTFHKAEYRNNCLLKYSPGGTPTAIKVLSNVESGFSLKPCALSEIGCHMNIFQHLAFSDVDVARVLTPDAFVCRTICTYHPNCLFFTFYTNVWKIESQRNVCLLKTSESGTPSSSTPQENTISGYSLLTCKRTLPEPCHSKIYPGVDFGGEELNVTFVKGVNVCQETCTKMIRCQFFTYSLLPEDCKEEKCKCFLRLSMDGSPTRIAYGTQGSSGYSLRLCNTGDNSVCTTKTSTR
Plasma kallikrein (Homo sapiens), sequence (P03952 391-638 limits assumed): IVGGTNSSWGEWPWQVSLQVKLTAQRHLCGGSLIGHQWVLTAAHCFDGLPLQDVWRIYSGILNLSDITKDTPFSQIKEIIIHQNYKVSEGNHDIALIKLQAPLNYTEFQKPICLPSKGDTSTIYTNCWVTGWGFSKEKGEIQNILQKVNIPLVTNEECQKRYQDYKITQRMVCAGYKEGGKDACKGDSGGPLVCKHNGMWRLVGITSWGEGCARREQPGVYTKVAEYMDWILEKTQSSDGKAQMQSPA

[6] = biological target: T2, Neutrophil elastase (Homo sapiens) (UniProt P08246); assay: Inhibition of human ELA2 using N-MeOSuc-Ala-Ala-Pro-Val-pNA as substrate at 10 uM after 60 mins by spectrophotometric method relative to control; summary of the method: as §1
T2 sequence (whole entry): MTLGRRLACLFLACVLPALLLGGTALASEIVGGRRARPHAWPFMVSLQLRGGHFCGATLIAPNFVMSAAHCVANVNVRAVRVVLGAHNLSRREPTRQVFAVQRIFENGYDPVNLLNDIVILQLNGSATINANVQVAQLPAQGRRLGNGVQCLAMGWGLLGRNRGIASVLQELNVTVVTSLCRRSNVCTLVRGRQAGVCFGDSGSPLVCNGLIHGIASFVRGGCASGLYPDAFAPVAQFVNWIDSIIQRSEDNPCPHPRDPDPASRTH

[7] = biological target: T3, Suppressor of tumorigenicity 14 protein (Homo sapiens) (UniProt Q9Y5Y6); assay: Inhibition of matriptase (unknown origin) using BOC-QAR-AMC as substrate at 10 uM after 15 mins by fluorescence assay relative to control; summary of the method: as §1
T3 sequence (whole entry): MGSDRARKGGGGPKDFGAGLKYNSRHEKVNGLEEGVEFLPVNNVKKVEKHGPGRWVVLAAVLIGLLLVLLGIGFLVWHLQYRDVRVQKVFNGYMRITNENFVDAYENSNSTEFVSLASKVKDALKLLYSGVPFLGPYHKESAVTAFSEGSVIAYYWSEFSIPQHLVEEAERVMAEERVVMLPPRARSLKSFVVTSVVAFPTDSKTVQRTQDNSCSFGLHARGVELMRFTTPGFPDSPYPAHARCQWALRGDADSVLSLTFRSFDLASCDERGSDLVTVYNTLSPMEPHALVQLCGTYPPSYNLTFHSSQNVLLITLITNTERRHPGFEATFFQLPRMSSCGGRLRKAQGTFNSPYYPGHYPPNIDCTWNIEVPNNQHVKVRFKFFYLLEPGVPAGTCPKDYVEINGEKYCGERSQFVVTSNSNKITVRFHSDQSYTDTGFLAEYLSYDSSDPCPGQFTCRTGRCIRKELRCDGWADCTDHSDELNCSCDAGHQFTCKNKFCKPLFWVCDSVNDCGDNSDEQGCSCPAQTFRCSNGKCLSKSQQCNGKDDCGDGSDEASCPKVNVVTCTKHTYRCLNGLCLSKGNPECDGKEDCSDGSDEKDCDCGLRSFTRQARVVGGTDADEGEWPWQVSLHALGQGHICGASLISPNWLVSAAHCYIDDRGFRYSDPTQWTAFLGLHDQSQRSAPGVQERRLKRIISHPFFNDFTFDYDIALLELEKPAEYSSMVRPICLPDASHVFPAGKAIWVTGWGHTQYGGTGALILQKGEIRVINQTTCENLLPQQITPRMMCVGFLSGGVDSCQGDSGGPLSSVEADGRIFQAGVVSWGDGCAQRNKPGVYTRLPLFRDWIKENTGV

[8] = biological target: Coagulation factor X (Homo sapiens) (UniProt P00742); assay: Inhibition of factor 10a (unknown origin) at 10 uM after 15 mins by fluorescence assay relative to control; summary of the method: as §1
Coagulation factor X (Homo sapiens), sequence (P00742 41-179 limits assumed): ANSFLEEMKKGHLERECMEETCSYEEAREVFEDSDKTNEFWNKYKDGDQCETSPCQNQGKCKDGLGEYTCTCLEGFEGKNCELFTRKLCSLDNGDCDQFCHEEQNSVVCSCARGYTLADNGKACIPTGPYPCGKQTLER
Coagulation factor X (Homo sapiens), sequence (P00742 235-488 limits assumed): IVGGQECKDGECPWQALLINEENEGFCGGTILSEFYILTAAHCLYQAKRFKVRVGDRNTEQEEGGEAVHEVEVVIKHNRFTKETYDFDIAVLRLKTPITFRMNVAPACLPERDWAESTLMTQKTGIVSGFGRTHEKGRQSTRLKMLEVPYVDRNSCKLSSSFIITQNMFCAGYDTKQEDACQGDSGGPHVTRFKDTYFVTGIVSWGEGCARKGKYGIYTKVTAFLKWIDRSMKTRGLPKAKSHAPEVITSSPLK

[9] = biological target: T4, Hepatocyte growth factor activator serine protease (Homo sapiens) (UniProt Q04756); assay: Inhibition of C-terminal 10-His tagged recombinant human HGFA (Gln36 to Ser655 residues) expressed in mouse […] cells 1 uM after 15 mins by fluorescence assay relative to control; assay type: cell-based
T4 sequence (whole entry): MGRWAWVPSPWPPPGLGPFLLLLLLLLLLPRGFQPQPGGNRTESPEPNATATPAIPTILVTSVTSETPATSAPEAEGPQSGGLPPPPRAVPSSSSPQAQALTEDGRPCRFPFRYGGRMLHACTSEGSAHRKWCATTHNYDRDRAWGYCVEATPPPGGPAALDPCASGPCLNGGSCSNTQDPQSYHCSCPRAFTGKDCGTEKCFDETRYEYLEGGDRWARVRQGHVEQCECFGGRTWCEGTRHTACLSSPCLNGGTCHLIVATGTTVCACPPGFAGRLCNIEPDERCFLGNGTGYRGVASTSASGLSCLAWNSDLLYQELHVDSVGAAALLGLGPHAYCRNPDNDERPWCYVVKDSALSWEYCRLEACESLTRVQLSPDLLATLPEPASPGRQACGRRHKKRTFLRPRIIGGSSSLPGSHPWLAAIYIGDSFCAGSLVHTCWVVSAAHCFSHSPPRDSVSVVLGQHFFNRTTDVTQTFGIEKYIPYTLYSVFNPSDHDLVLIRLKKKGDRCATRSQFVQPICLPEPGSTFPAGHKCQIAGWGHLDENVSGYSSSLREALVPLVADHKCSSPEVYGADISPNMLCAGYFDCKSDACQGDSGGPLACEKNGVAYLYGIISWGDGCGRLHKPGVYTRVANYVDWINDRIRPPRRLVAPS

Cc1ccc(S(=O)(=O)N[C@@H](C(=O)Nc2ccc(C(=N)N)cc2)C2CCCCC2)cc1
IC50 (HepG2): > 10 µM
inhibition [1]: 12%
inhibition [2]: < 10%
inhibition [3]: < 10%
inhibition [4]: < 10%
inhibition [5]: 29%
inhibition [6]: < 10%
inhibition [7]: < 10%
inhibition [8]: < 10%
inhibition [9]: 18%

Cc1ccc(S(=O)(=O)N[C@@H](C(=O)Nc2ccc(C(=N)N)cc2)c2ccccc2)cc1
IC50 (HepG2): > 10 µM
inhibition [1]: 44%
inhibition [2]: < 10%
inhibition [3]: < 10%
inhibition [4]: < 10%
inhibition [5]: 85%
inhibition [6]: < 10%
inhibition [7]: < 10%
inhibition [8]: < 10%
inhibition [9]: 16%

N=C(N)c1ccc(NC(=O)[C@H](NS(=O)(=O)c2ccc(F)cc2)C2CCCCC2)cc1
IC50 (HepG2): > 10 µM
inhibition [1]: 10%
inhibition [2]: < 10%
inhibition [3]: < 10%
inhibition [4]: < 10%
inhibition [5]: 34%
inhibition [6]: < 10%
inhibition [7]: < 10%
inhibition [8]: < 10%
inhibition [9]: 10%
